Rad51 HR inh: blocks human Rad51 in homologous recombination; AID 1385; actives 0.085% (n = 200,000); Q06609; inhibition, % at 10 µM; hRad51 DNA strand exchange, fluorescence dequenching;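 active = inhibition above 40% at the single screening dose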;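 also: 0% = DMSO control wells and 100% = blanks with heterologous ssDNA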
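Test system: preformed human Rad51 ssDNA filaments; also added: Donor/quencher-labelled 47-bp dsDNA substrate; doses: 10 µM final, single point; times: 37 °C 15-min filament assembly, 30-min compound preincubation, 15-min exchange; detection: FRET fluorescence dequenching, excitation 485 nm, emission 520 nm; read-out basis: Fluorescence-based percent inhibition, control- and blank-normalised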
Lmaj promast: Leishmania major promastigote growth inhibition. AID 1063. actives 9% (n = 200,000). Leishmania major promastigotes, resazurin fluorescence viability. inhibition, % at 10 µM; in the data active = inhibition above about 50%;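 also: promastigotes grown with compound for 44 hours at 28 °C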
PMI act satM6P: PMI (human) activation, high substrate; P34949; AID 1216; actives 0.34% (n = 190,000); activation factor at 20 µM; coupled PMI enzyme assay, resazurin fluorescence, 20 min; hits give high values; 1 = untreated enzyme, 0 = substrate-free blank;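 active = activation factor of 2 or more at 20 µM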
Target sequence (P34949 whole entry, looked up): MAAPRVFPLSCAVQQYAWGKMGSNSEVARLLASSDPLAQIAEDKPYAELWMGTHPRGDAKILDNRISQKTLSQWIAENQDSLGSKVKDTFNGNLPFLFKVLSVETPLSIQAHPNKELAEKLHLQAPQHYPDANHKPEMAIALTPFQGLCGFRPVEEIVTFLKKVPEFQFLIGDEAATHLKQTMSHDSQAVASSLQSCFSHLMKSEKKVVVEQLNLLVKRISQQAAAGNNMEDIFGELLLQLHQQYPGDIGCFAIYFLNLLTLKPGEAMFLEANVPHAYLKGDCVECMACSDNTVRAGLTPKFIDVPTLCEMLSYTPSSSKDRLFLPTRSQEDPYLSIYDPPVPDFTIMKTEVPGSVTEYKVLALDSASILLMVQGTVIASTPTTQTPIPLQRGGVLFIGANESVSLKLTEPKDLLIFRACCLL
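Material: human phosphomannose isomerase with PGI, G6PDH, diaphorase coupling enzymes; amount: PMI at 15 ng/mL final; also added: Mannose-6-phosphate 1.0 mM (near-saturating) plus 0.22 mM NADP+; incubation: enzyme reaction with compound 20 min at room temperature; signal: resorufin fluorescence (Ex 544/Em 590 nm) from resazurin via diaphorase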
PMI act: increases human mannose-6-phosphate isomerase activity; purified human PMI, coupled resazurin fluorescence, 20 min; hits give high values; 1 = vehicle control, 0 substrate-free wells; activation factor at 20 µM; actives 0.005% (n = 190,000); AID 1214;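 active = activation factor of 2 or more at 20 µM, relative to plate controls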
WT yeast gro inh: growth inhibition of WT yeast, mitochondrial fusion screen; inhibition, % at 10 µM; actives 2.1% (n = 190,000); mitochondrial fusion phenotypic screen, WT strain; AID 1362; in the data active = inhibition above about 58%; tested in S. cerevisiae
Calpain2 inh: calpain II (pig) inhibition. actives 0.37% (n = 220,000). inhibition, % at 16 µM. purified calpain II, fluorogenic peptide substrate, 30 min;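 active = inhibition above about 50%, limit read from the data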
Numbers without * were called inactive; i = inactive; · = no result given. An excerpt weighted towards active compounds, which were near 9.8% of everything screened.

SMILES	Rad51 HR inh	Lmaj promast	PMI act satM6P	PMI act	WT yeast gro inh	Calpain2 inh
Cc1nn(-c2ccccc2)c(C)c1/C=C/C(=O)OCC(=O)Nc1ncc(Cl)cc1Cl	·	78*	0.8	0.8	-1	-26
O=[N+]([O-])c1ccccc1N(CC1CO1)S(=O)(=O)c1ccccc1 (stereo not drawn)	-11	-2	·	·	14	24
CC(C(O)C12CC3CC(CC(C3)C1)C2)N1CCCCC1 (stereo not drawn)	11	-3	1	1	-1	-41
C=CCc1ccc(OCC(O)CN2CCN(Cc3ccc(Cl)cc3)CC2)c(OC)c1 (stereo not drawn)	-12	93*	1.2	1.2	31	-10
Oc1ccc(NC(=S)N=Nc2c(O)[nH]c3ccccc23)cc1	8	2	1.1	1	-5	-1
N#CCCN(Cc1cccs1)C(=O)c1ccc(Cl)cc1	18	·	·	·	·	-8
CN1CCN(C(=O)CCCOc2cc(=O)n(C)c3ccccc23)CC1	1	11	1	1	-13	3
CC(C)(C)C(C(Oc1ccc(Cl)cc1)n1cncn1)n1nnnc1C(c1cccc(Cl)c1)N1CCCCC1 (stereo not drawn)	6	65*	0.9	1	50	-70
CC(O)C(=O)N/N=C/c1ccccc1C(=O)O (stereo not drawn)	1	-7	1	1	-4	-32
COC(C/C=C\[C@H](O)[C@@H](C)OCc1ccccc1)OC	-5	·	·	·	·	·
COc1ccc(C(C[N+](=O)[O-])C2(c3ccc(OC)c(OC)c3)C(=O)c3ccccc3C2=O)cc1 (stereo not drawn)	15	100*	1	0.8	23	1
Cc1cc(C)c(S(=O)(=O)Nc2ccc(-c3cn4ccccc4n3)cc2)c(C)c1	-1	61*	1	0.9	22	-171
CSCCC(NC(=O)C1CCC(C)CC1)C(=O)O (stereo not drawn)	0	47	0.9	0.8	37	-7
CSc1ccc(-c2nc(CN3CCCCC3c3cccnc3)c(C)o2)cc1 (stereo not drawn)	·	51*	1	0.9	17	-34
COc1cc2[nH]c(=S)nc(NC3CCCC3)c2cc1OC	-3	5	2.5*	1.8	3	-15
CCOc1ccc2nc(NC(=S)N(C)C)sc2c1	1	80*	0.8	0.6	55	16
Cc1ccc(CN(Cc2cc3cccc(C)c3[nH]c2=O)C(=S)NCCCN(C)C)cc1	-4	62*	0.9	1	-3	-54
COc1ccc(/C=C/C(=O)c2ccc(Cl)s2)cc1O	-2	92*	0.8	0.7	-4	12
O=C(O)CCn1nnc(-c2ccccc2)n1	1	-4	1.1	1.1	-16	-14
Cc1nc2sc(C#N)c(N)c2c2c1CCCC2	2	10	1.1	1	0	·
COCCn1c(N)c(N(Cc2ccccc2)C(=O)c2cc3ccccc3o2)c(=O)[nH]c1=O	2	4	1.2	1.2	-2	7
N#C/C(=C\c1cc2ccccc2nc1N1CCCCC1)C(N)=O	-5	76*	1	1	7	10
COc1cccc(-c2cc(C(=O)NCCCn3ccnc3)no2)c1	-3	96*	1	1	1	-8
CCc1ccc(NC(=O)N(CCCN2CCOCC2)C(C)c2cc3cccc(OC)c3o2)cc1 (stereo not drawn)	-1	54*	0.9	0.9	22	9
CC(C)(CN1CCN(c2ccccc2)CC1)NS(=O)(=O)c1ccccc1	3	·	·	·	·	24
SMILES	Rad51 HR inh	Lmaj promast	PMI act satM6P	PMI act	WT yeast gro inh	Calpain2 inh
CCCNC(=O)c1ccc2c(=O)n3c(-c4ccc(C)cc4)csc3nc2c1	31	·	·	·	·	-79
CC1(C)Cc2c(c(N3CCOCC3)nc3sc4c(NN)ncnc4c23)CS1	-9	97*	1	1.1	11	-44
Cc1[nH]c2ccccc2c1/C=N/Nc1ccccn1	-5	56*	0.9	0.9	16	-2
Fc1ccc(-c2csc3ncnc(Nc4ccc(N5CCOCC5)cc4)c23)cc1	-7	65*	0.9	0.9	38	-5
O=C(Cc1nc2ccccc2[nH]1)c1cccc([N+](=O)[O-])c1	-3	·	·	·	·	-108
O=c1cc(NS(=O)(=O)c2ccccc2)nc(SCc2c(Cl)cccc2Cl)[nH]1	9	69*	0.9	0.9	-1	21
CSc1nnc2c(n1)OC1(Nc3ccccc3-2)C(=O)Nc2ccccc21 (stereo not drawn)	-7	-4	0.8	1	-3	10
CNc1c(N)c(=O)oc2ccccc12	3	15	0.9	0.9	3	16
O=[N+]([O-])c1cccc(/C=N/Nc2nc(N3CCCCC3)nc(N3CCCCC3)n2)c1	-9	76*	0.9	1	45	-50
CCc1ccc(C2c3[nH]c4ccccc4c3CCN2C(=O)c2cc(C)nn2C)cc1 (stereo not drawn)	-35	60*	0.8	0.8	33	-77
c1cncc(-c2nc3ccccc3s2)c1	9	·	·	·	·	13
Cc1ccc2[nH]c(=O)c(CN(Cc3ccccc3)Cc3nnnn3C3CCCC3)cc2c1	4	53*	0.9	0.8	25	31
N/C(Cc1ccc([N+](=O)[O-])cc1)=N\OC(=O)c1ccccc1Br	3	94*	1	1	-37	-4
CN(C)S(=O)(=O)c1ccc2c(c1)nc(CCC(=O)NCc1ccc(Cl)cc1)n2C	27	-4	1	1	-2	51*
Cc1cccc2c1NC(=O)/C2=C\C(=O)c1cccs1	0	100*	1	1	37	-45
O=C(COC(=O)/C=C/c1ccco1)NCCc1ccccc1	-3	-6	1	1.1	9	-24
COc1cccc(CC2(CO)CCN(Cc3ccc4cccc(F)c4n3)CC2)c1	-13	80*	0.9	0.9	-7	20
N#Cc1c(NC(=O)C2CC(c3ccccc3O)=NO2)sc2c1CCC2 (stereo not drawn)	-6	-3	1	0.9	16	10
N#C/C(=C/c1ccc(CNC(=O)C(=O)Nc2cc(Cl)cc(Cl)c2)o1)C(=O)NCc1cccnc1	-5	-5	1	0.9	-1	-38
COc1ccc(OC)c(NC(=S)NCCC(c2ccccc2)c2ccccc2)c1	2	44	·	·	·	·
O=C(Nc1sc2c(c1-c1nc3ccccc3[nH]1)CCCC2)C1CCCC1	0	88*	1.1	1	17	-63
Cc1ccccc1SCCNC(=O)CCc1ccccc1	-9	-12	1	0.9	20	13
COc1ccc2c(c1)Cc1sc(NC(=O)c3ccccc3)nc1-2	4	9	1.1	1	19	-432
CN(C)c1ccc(/C=C2\C(=O)N(c3ccc([N+](=O)[O-])cc3)N=C2N2CCOCC2)cc1	·	80*	·	·	·	·
